Sampled rows, rich in hits. Any-hit rate of the full collection: about 3.5%.
PGC1a acetyl inh – lowers PGC1a acetylation signal in U2OS cells; inhibition, % at 15.6 µM; 350,000 tested, 0.17% active; AlphaScreen anti-acetyl-lysine; with virally co-expressed GCN5 acetyltransferase;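 active = every replicate shows inhibition of at least 40%; inconclusive = mean inhibition at least 40% but some replicate below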;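 note: 0% = neutral control wells and 100% = positive control wells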
rRNA inh HTS – selective bacterial rRNA inhibition in E. coli | GFP signal change (wild-type ribosome), % (no concentration beside the values) | E. coli WT GFP vs humanized-ribosome RFP mutants, fluorescence, 24 h; hits give low values; DMSO median 0, no signal -100 | 350,000 tested, 1.6% active;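 active = significant combined selectivity score with lowered wild-type GFP, culture density cut under 30%, mutant RFP and density less affected; inactive = any of these conditions unmet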
Env fusion inh – HIV envelope-mediated fusion inhibition; HeLa-JRFL Env/CEM21 cell fusion, luciferase; inhibition, % at 12.3 µM; 360,000 tested, 1.1% active; AID 651610;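 active = mean replicate inhibition score of at least 50 and every replicate individually at or above 50; inconclusive = only one of the two criteria met; inactive = mean below 50 and not all replicates reaching 50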;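 note: 0% = plate neutral controls and 100% = maraviroc near 300 nM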
DENV2 CPE – inhibitors of DENV2 cytopathic effect; AID 651640; CPE inhibition, % at 9.99 µM; DENV2-infected cells, cytopathic effect rescue, plate reader; 350,000 tested, 1.7% active; in the data active = CPE inhibition above about 20%, passing the limit was not always enough; inconclusive = no clear call, values can overlap the other calls; tested in BHK-21 cells;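 note: 0% = median of neutral control wells and 100% = median of positive control wells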
PglD inh – inhibitors of Campylobacter jejuni PglD acetyltransferase; purified PglD enzyme, DTNB colorimetric CoA detection; inhibition, % at 12.5 µM; 360,000 tested, 0.098% active; AID 602405; in the data active = inhibition above about 16%, passing the limit was not always enough; inconclusive = no clear call, values can overlap the other calls
FN deposition inh – fibronectin deposition inhibition | AH1F fibroblasts, Alexa488-fibronectin deposition fluorescence, overnight | inhibition, % at 12.6 µM | 350,000 tested, 0.086% active;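 active = mean inhibition across replicates of 30% or more, regardless of how many single replicates reach that level; inconclusive = mean under 30% yet at least half of replicates reach 30%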;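 note: positive control wells lacked labelled fibronectin entirely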
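Measured by – fluorescence 485/525 nm · System – AH1F fibroblast monolayer, labelled fibronectin deposition · Amount – 10000 cells per well · Buffer or medium – serum-reduced DMEM (2% serum) · Doses – single dose, pinned · Also added – fluorescent fibronectin at 24 nM final · Schedule – 1 h cell attachment, overnight exposure to compound and label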
AID977621 – wild-type E. coli growth inhibition versus H69 humanized strain – H69 mutant RFP, wild-type GFP, cherry-pick, dose response. fluorescence, 24 h. shares compounds with rRNA inh HTS. activity change, negative = inhibition at 50 µM. 1,900 tested, under 10 active;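 active = Wild-type ribosome reporter drop at least double the humanized mutant ribosome reporter drop, growth loss under a set limit; inconclusive = no clear call, values can overlap the other calls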;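 note: wild-type GFP and H69 mutant RFP strains grown together 50/50 in each well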
AID977628 – E. coli growth inhibition, wild-type GFP versus h24 humanized RFP strain, dose response, h24 mutant RFP vs wild-type GFP, cherry-pick. 1,900 tested, under 10 active. shares compounds with rRNA inh HTS. E. coli WT GFP strain growth, fluorescence, 24 h. AID 977628. activity change, negative = inhibition at 50 µM;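 active = compound lowering the normal-ribosome reporter at least twice as much as the humanized-ribosome reporter, growth loss under a set limit; inconclusive = no clear call, values can overlap the other calls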;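 note: wild-type GFP and h24 humanized RFP strains co-cultured 1 to 1 per well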
The depositor's hits bear a star; ? = inconclusive; · = no result given; ! = a repeat was not active; [ ] = dose if it differs, or a comment.

SMILES	PGC1a acetyl inh	rRNA inh HTS	Env fusion inh	DENV2 CPE	PglD inh	FN deposition inh	AID977621	AID977628
CSc1ccccc1C(=O)NCCc1ccc(S(=O)(=O)N2CCCCC2)cc1	-8	-21*	·	4	-1	·	·	-13
Cc1ccc(S(=O)(=O)NCCCNc2ccc([N+](=O)[O-])cc2)cc1	-2	-36	22	12	·	-5	·	·
O=C(C[C@@H]1CC[C@H](NS(=O)(=O)c2ccc(F)cc2)[C@H](CO)O1)N1CCC(Cc2ccccc2)CC1	4	-3	26[16.7 µM]	6	3	·	·	·
COC(=O)C[C@H]1C[C@@H]2c3cc(NC(=O)Nc4ccc(C(F)(F)F)cc4)ccc3O[C@@H]2[C@H](CO)O1	5	-25*	2[16.7 µM]	-5	2	4	·	?
Cc1ccc(C(=O)Nc2cccc(N(C)S(C)(=O)=O)c2)cc1S(=O)(=O)Nc1ccccc1	-7	-20*	·	2	·	·	?	·
C[C@@H]1CN([C@@H](C)CO)C(=O)c2cc(NC(=O)CCC(F)(F)F)ccc2O[C@H]1CN(C)C(=O)Nc1ccc(F)cc1	3	-2	·	17	13	·	·	·
O=C(c1ccncc1)N1C[C@@H]2[C@H](c3ccccc31)[C@H](CO)N2C(=O)Nc1ccc(F)cc1	5	0	·	6	2	·	·	·
C[C@@H]1CN([C@H](C)CO)C(=O)Cc2cc(NS(C)(=O)=O)ccc2O[C@H]1CN(C)S(=O)(=O)c1ccc(F)cc1	7	3	11[16.7 µM]	6	1	·	·	·
Clc1ccc(-c2cn(-c3ccccc3)c3[n+]2CCS3)cc1	-13	-18*	6	0	·	9	-12	?
C[C@H](CO)N1C[C@H](C)[C@@H](CN(C)C(=O)Nc2cccc3ccccc23)OCCCC[C@H](C)Oc2ccc(NS(=O)(=O)c3cn(C)cn3)cc2C1=O	-6	9	-8[16.7 µM]	-19	-2	2	·	·
COC(=O)c1ccc(OS(=O)(=O)c2ccc(NC(C)=O)cc2)cc1	·	-21*	20	1	·	-2	·	?
O=C(Nc1ccc(-c2nnc3n2CCCCC3)cc1)c1cc2ccccc2o1	·	-20*	14	5	·	1	-7.4	-3.2
CC1Cc2ccccc2N1C(=O)CN1C(=O)NC(C)(CCc2ccccc2)C1=O (centres undefined)	9	-18*	-2	?	-2	-24	-3.6	-13
CCC(C)c1ccccc1NC(=O)c1cccc(-n2cnnn2)c1 (centres undefined)	-8	-21*	32	-2	0	0	-15	-11
CC(C)NC(=O)N(C)C[C@@H]1OCCCC[C@@H](C)Oc2ccc(NC(=O)Nc3ccc(F)cc3)cc2C(=O)N([C@H](C)CO)C[C@H]1C	-19	-2	-78[16.7 µM]	2	4	·	·	·
Cc1ccc(S(=O)(=O)Nc2ccc3c(c2)C(=O)N([C@@H](C)CO)C[C@@H](C)[C@@H](CN(C)C(=O)Nc2cccc4ccccc24)O3)cc1	10	-2	5[16.7 µM]	·	-1	·	·	·
CCOC(=O)C1CCCN(Cc2c(Cl)cccc2Cl)C1 (centres undefined)	-3	-23*	·	2	1	·	-14	-11
Cc1cc(C)n(-c2nc(NC(C)(C)C)nc(NC(C)(C)C)n2)n1	1	·	·	·	·	·	·	·
C=CCC[C@@H](Cc1ccc(F)cc1)C(=O)OC[C@@H](C)NC(=O)[C@@H](CC=C)CC(=O)N[C@H](CO)Cc1ccccc1	2	-12	-6	8	-3	-3	·	·
CCN1CCN(CC(=O)N2N=C(c3cccs3)CC2c2ccc(OC)c(OC)c2)C(=O)C1=O (centres undefined)	9	0	-6	10	7	-4	·	·
Cc1cccc(OCc2nnc(SCC(=O)Nc3ncc(C)s3)o2)c1	·	-34*	0	11	·	·	·	-7.7
CCCCNC(=O)c1onc(CSc2cc(C)cc(C)c2)c1C(=O)O	5	-29*	0	15	2	-8	-7.9	·
CS(=O)(=O)c1ccc(Cl)c(NC(=O)COC(=O)c2c(Cl)cccc2Cl)c1	-5	-26*	24	3	-6	-3	-5.1	-7.1
CC(C)Oc1ccc(C(=O)Nc2cccc3cccnc23)cc1	·	-22*	?	·	-7	3	-14	-1.1

Screening results as filed in PubChem BioAssay.
